ChEMBL document CHEMBL2216748 (J Med Chem, 2012)
Activity calls are given as the source filed them.

Assays:
[1] = biological target: T1, Ribosyldihydronicotinamide dehydrogenase [quinone] (Homo sapiens) (UniProt P16083); experiment: Displacement of (S)-N4-(2-(4-(4-(4-methyl-3-(4-(pyridin-3-yl)pyrimidin-2-ylamino)phenylcarbamoyl)benzyl)piperazin-1-yl)ethyl)-N1-(15-oxo-19-((3aS,4S,6aR)-2-oxohexahydro-1H-thieno[3,4-d]imidazol-4-yl)-4,7,10-trioxa-14-azanonadecyl)-2-(4-(3-(trifluoromethyl)-3H-diazirin-3-yl)benzamido)succinamide from human recombinant NQO2 after 1 hr by silver staining-based SDS PAGE analysis
T1 sequence (whole entry): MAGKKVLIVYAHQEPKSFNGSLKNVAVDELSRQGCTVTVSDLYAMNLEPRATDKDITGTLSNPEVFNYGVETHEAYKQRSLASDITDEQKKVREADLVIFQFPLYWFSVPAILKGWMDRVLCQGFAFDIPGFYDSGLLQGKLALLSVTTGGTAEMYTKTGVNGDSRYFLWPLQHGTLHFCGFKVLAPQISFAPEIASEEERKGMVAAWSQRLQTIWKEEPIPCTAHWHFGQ
How it was run: (§1)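 Human recombinant NQO2 (1 μg) was preincubated 30 min at 4 °C with competitor, then capture compound was added at 5 μM final (competitors 100 μM final) and equilibrated 1 h at 4 °C. Samples were UV-irradiated 10 min, pulled down on streptavidin beads and resolved by silver-stained SDS-PAGE.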

[2] = biological target: Histamine N-methyltransferase (Homo sapiens) (UniProt P50135); experiment: (§2) Displacement of 3-(1-methyl-N-(pyridin-2-yl)-2-((4-(N-((S)-6,9,25-trioxo-29-((3aS,4S,6aR)-2-oxohexahydro-1H-thieno[3,4-d]imidazol-4-yl)-8-(4-(3-(trifluoromethyl)-3H-diazirin-3-yl)benzamido)-14,17,20-trioxa-5,10,24-triazanonacosyl)carbamimidoyl)phenylamino)methyl)-1H-benzo[d]imidazole-5-carboxamido)propanoic acid from HNMT in human HepG2 cell lysate after 1 hr by capture compound based LC/MS analysis; type: cell-free
Chain of Histamine N-methyltransferase (Homo sapiens) (P50135 whole entry): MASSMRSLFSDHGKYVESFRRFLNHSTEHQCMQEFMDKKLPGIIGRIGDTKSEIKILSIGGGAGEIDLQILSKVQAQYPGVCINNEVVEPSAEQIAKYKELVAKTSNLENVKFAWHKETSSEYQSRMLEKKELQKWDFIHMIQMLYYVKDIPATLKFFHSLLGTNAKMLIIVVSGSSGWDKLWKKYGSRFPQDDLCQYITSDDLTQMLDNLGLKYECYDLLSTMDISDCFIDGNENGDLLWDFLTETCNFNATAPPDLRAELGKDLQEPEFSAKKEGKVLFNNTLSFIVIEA
How it was run: (§3)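 Capture compound MS: 400 μg HepG2 or K562 lysate in capture buffer, precleared with streptavidin beads 30 min at 4 °C. Competition controls preincubated 30 min at 4 °C with free drug (10 μL of 1 mM). Capture compound (10 μL of 50 μM) equilibrated 1 h at 4 °C, UV-irradiated 10 min, streptavidin bead pulldown, on-bead trypsin digestion, nanoLC-MS/MS. Spectral counts compared capture vs competition (t test). HepG2 in quadruplicate, K562 in duplicate.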

[3] = Inhibition of human alpha thrombin using Boc-Val-Pro-Arg-AMC as substrate after 2 hrs by fluorometric analysis
How it was run: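 Human α-thrombin at 5.5 ng/mL final with Boc-Val-Pro-Arg-AMC (15 μM) in 50 mM Tris pH 7.5, 150 mM NaCl, 0.05% Tween 20. Compound tested as 16 two-fold dilutions in DMSO, 2.5 mM to 75 nM. Incubated 2 h at room temperature; fluorescence read at ex 355, em 460 nm for percent inhibition.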

[4] = biological target: T1, Ribosyldihydronicotinamide dehydrogenase [quinone] (Homo sapiens); experiment: (§4) Displacement of (S)-N4-(4-(3-(2-((4-carbamimidoylphenylamino)methyl)-1-methyl-N-(pyridin-2-yl)-1H-benzo[d]imidazole-5-carboxamido)propanamido)butyl)-N1-(15-oxo-19-((3aS,4S,6aR)-2-oxohexahydro-1H-thieno[3,4-d]imidazol-4-yl)-4,7,10-trioxa-14-azanonadecyl)-2-(4-(3-(trifluoromethyl)-3H-diazirin-3-yl)benzamido)succinamide from human recombinant NQO2 after 1 hr by silver staining-based SDS PAGE analysis; how it was run: as §1
[5] = biological target: Heterogeneous nuclear ribonucleoproteins C1/C2 (Homo sapiens) (UniProt P07910); experiment: as §2, with “HNRPC” for “HNMT”; type: cell-free; how it was run: as §3
Chain of Heterogeneous nuclear ribonucleoproteins C1/C2 (Homo sapiens) (P07910 whole entry): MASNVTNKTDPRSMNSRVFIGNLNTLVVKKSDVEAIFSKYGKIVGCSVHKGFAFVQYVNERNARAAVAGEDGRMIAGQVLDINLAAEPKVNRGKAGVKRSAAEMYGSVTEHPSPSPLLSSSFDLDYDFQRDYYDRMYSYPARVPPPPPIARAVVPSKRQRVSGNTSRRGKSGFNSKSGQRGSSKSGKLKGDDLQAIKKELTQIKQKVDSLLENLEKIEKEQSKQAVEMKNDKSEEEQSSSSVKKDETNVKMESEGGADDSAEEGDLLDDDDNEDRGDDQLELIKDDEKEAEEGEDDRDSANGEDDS

[6] = biological target: T2, Hypoxia up-regulated protein 1 (Homo sapiens) (UniProt Q9Y4L1); experiment: as §2, with “HYOU1” for “HNMT”; type: cell-free; how it was run: as §3
T2 sequence (whole entry): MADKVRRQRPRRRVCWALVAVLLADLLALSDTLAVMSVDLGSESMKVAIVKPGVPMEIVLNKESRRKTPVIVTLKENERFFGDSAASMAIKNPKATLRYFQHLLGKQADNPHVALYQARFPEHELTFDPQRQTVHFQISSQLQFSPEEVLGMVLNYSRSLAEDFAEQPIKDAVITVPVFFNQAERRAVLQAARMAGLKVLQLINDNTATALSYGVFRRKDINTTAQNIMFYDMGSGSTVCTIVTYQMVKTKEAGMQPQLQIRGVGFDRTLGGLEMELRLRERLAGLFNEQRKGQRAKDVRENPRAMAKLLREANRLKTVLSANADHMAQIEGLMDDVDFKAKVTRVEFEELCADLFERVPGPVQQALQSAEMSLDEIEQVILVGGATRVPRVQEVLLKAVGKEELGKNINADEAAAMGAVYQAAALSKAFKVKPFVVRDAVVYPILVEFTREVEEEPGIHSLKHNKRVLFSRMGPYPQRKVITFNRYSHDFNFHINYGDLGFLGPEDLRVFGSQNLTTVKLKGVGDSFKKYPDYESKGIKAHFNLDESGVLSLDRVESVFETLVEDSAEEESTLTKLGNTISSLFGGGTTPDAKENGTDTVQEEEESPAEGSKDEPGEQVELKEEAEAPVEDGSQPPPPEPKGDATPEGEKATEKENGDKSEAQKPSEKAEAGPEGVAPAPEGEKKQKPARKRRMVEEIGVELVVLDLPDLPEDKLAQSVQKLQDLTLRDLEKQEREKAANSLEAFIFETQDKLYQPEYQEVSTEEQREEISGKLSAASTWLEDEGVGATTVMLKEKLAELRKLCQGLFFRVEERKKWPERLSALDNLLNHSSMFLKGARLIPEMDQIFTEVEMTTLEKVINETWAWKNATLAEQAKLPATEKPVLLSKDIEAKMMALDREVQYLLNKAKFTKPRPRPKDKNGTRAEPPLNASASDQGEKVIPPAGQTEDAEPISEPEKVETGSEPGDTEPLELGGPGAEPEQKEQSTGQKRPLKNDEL

[7] = biological target: T1, Ribosyldihydronicotinamide dehydrogenase [quinone] (Homo sapiens); experiment: (§5) Displacement of (S)-N4-(4-(3-(2-((4-carbamimidoylphenylamino)methyl)-1-methyl-N-(pyridin-2-yl)-1H-benzo[d]imidazole-5-carboxamido)propanamido)butyl)-N1-(15-oxo-19-((3aS,4S,6aR)-2-oxohexahydro-1H-thieno[3,4-d]imidazol-4-yl)-4,7,10-trioxa-14-azanonadecyl)-2-(4-(3-(trifluoromethyl)-3H-diazirin-3-yl)benzamido)succinamide from NQO2 in human K562 cell lysate after 1 hr by capture compound based LC/MS analysis; type: cell-free; how it was run: as §3
[8] = biological target: T1, Ribosyldihydronicotinamide dehydrogenase [quinone] (Homo sapiens); experiment: Displacement of (S)-N4-(3-(3-(2-((4-carbamimidoylphenylamino)methyl)-1-methyl-N-(pyridin-2-yl)-1H-benzo[d]imidazole-5-carboxamido)propanamido)propyl)-N1-(15-oxo-19-((3aS,4S,6aR)-2-oxohexahydro-1H-thieno[3,4-d]imidazol-4-yl)-4,7,10-trioxa-14-azanonadecyl)-2-(4-(3-(trifluoromethyl)-3H-diazirin-3-yl)benzamido)succinamide from NQO2 in human HepG2 cell lysate after 1 hr by capture compound based LC/MS analysis; how it was run: as §3
[9] = biological target: T1, Ribosyldihydronicotinamide dehydrogenase [quinone] (Homo sapiens); experiment: (§6) Displacement of 3-(1-methyl-N-(pyridin-2-yl)-2-((4-(N-((S)-6,9,25-trioxo-29-((3aS,4S,6aR)-2-oxohexahydro-1H-thieno[3,4-d]imidazol-4-yl)-8-(4-(3-(trifluoromethyl)-3H-diazirin-3-yl)benzamido)-14,17,20-trioxa-5,10,24-triazanonacosyl)carbamimidoyl)phenylamino)methyl)-1H-benzo[d]imidazole-5-carboxamido)propanoic acid from human recombinant NQO2 after 1 hr by silver staining-based SDS PAGE analysis; how it was run: as §1
[10] = biological target: Adenosine kinase (Homo sapiens) (UniProt P55263); experiment: as §2, with “ADK” for “HNMT”; type: cell-free; how it was run: as §3
Chain of Adenosine kinase (Homo sapiens) (P55263 2-362 limits assumed): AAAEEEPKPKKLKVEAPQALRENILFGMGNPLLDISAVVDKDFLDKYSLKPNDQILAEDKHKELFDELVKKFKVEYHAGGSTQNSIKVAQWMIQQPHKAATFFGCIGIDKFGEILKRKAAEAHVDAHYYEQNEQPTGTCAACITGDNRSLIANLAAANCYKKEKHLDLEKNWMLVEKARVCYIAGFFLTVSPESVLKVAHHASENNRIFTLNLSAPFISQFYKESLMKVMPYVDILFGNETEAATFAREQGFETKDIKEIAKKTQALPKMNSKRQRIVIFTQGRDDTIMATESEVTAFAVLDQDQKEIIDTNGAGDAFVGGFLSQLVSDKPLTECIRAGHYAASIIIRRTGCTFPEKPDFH

[11] = biological target: T1, Ribosyldihydronicotinamide dehydrogenase [quinone] (Homo sapiens); experiment: as §5, with “lysate at 100 uM” for “lysate”, “Western blot” for “capture compound based LC/MS”; type: cell-free
How it was run: (§7)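 NQO2 capture from HepG2 or K562 lysate, or from pooled human liver microsomes, with capture compound (1 h, 4 °C) after 30 min competitor preincubation. UV cross-linked 10 min and streptavidin pulldown. Detection by Western blot: anti-NQO2 1:500, then HRP anti-rabbit secondary 1:1000.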

[12] = biological target: T1, Ribosyldihydronicotinamide dehydrogenase [quinone] (Homo sapiens); experiment: as §6, with “from NQO2 in” for “from”, “liver microsomes” for “recombinant NQO2”, “Western blot” for “silver staining-based SDS PAGE”; details: Microsome; how it was run: as §7
[13] = biological target: T1, Ribosyldihydronicotinamide dehydrogenase [quinone] (Homo sapiens); experiment: as §4, with “from NQO2 in” for “from”, “liver microsomes” for “recombinant NQO2”, “Western blot” for “silver staining-based SDS PAGE”; details: Microsome; how it was run: as §7
[14] = biological target: T1, Ribosyldihydronicotinamide dehydrogenase [quinone] (Homo sapiens); experiment: as §5, with “HepG2” for “K562”, “lysate at 100 uM” for “lysate”, “Western blot” for “capture compound based LC/MS”; type: cell-free; how it was run: as §7

Cn1c(CNc2ccc(C(=N)N)cc2)nc2cc(C(=O)N(CCC(=O)O)c3ccccn3)ccc21 [DABIGATRAN]
active: Activity [1] | Activity [2] | Activity [4] | Activity [5] | Activity [6] | Activity [7] | Activity [8] | Activity [9] | Activity [10] | Activity [11] | Activity [12] | Activity [13] | Activity [14]
13.8 nM: IC50 [3]
